Measurements reported in ChEMBL document CHEMBL4321820, “Identification and Optimization of Mechanism-Based Fluoroallylamine Inhibitors of Lysyl Oxidase-like 2/3” (J Med Chem, 2019).
Calls of active or inactive are those of the source. No cut-off for these calls is given here.

Legend:
Mus musculus [1] = assay: Antifibrotic activity in bleomycin-induced C57BL/6 mouse model of lung fibrosis assessed as reduction in Ashcroft score at 15 mg/kg, ip administered on day 7 to 27 measured on day 28 by H and E staining based microscopy; format: functional, organism-based
Outline: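 Female C57BL/6 mice, 6-8 weeks old, under isoflurane received intranasal bleomycin sulphate 0.05 U/mouse in PBS; controls got PBS. Once-daily i.p. treatment days 7-27, n=12/group; imatinib 50 mg/kg i.p. as comparator. Sacrifice at day 28; lung fibrosis scored by Ashcroft score.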

Mus musculus [2] = assay: Antifibrotic activity in CCl4-induced BALB/c mouse model of liver fibrosis assessed as reduction in liver fibrosis area at 15 mg/kg, po administered once daily for 6 weeks by alpha-SMA staining based microscopy; format: functional, organism-based
Outline: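 Female BALB/c mice given CCl4 i.p. (1 mL/kg of 25% CCl4 in olive oil) twice weekly for 6 weeks; sacrificed 48 h after last dose. Test articles oral, once daily: prophylactic weeks 1-6 or therapeutic weeks 4-6; imatinib control 50 mg/kg daily weeks 1-6. One formalin-fixed liver lobe stained for Picro Sirius Red and α-SMA; fibrotic area as % of total liver area; mean ± SEM, one-way ANOVA with Dunnett's test.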

Mus musculus [3] = assay: Effect on plasma AST level in CCl4-induced BALB/c mouse model of liver fibrosis at 15 mg/kg, po administered once daily for 6 weeks; format: ADME, organism-based; details: in vivo, 1008 h
Outline: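 CCl4 liver fibrosis in female BALB/c mice: CCl4 i.p. (1 mL/kg 25% in olive oil) twice weekly for 6 weeks, sacrifice 48 h after final injection. Oral once-daily dosing weeks 1-6 or weeks 4-6; imatinib 50 mg/kg daily weeks 1-6. ALT and AST measured in plasma.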

Lysyl oxidase homolog 2 [4] = target: T1, Lysyl oxidase homolog 2 (Homo sapiens, UniProt Q9Y4K0); assay: Inhibition of recombinant human LOXL2 assessed as inhibition of collagen cross linking compound replenishment for 5 days and measured on day 7 by UPLC-ESI-MS/MS analysis
T1 sequence (Q9Y4K0 whole entry): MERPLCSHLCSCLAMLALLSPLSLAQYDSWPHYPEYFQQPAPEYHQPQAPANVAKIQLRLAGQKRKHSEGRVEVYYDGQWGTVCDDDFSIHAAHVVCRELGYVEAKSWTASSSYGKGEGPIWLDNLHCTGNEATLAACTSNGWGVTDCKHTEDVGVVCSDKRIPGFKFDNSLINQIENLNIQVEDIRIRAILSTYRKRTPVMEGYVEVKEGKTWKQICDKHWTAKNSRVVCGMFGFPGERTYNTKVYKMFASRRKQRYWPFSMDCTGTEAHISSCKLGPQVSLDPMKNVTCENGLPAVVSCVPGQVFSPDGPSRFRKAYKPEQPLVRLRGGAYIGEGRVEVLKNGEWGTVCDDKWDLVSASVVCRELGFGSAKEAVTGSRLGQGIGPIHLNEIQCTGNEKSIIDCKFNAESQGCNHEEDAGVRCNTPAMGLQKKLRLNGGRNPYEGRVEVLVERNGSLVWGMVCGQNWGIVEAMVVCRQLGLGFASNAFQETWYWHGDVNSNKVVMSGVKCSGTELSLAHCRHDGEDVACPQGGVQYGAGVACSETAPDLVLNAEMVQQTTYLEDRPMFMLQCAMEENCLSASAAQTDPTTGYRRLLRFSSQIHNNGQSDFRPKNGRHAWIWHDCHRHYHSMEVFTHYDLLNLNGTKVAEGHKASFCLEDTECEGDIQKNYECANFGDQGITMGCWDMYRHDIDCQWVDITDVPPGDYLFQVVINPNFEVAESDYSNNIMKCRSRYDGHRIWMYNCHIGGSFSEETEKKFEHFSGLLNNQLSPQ

Lysyl oxidase homolog 3 = target: T2, Lysyl oxidase homolog 3 (Homo sapiens, UniProt P58215); assay: Inhibition of recombinant C-terminal His-tagged human LOXL3 (1 to 753 residues) expressed in CHO cells using putrescine as substrate preincubated with enzyme for 30 mins followed by substrate addition and measured every 2.5 mins for 30 mins by Amplex-Red oxidation assay
T2 sequence (P58215 whole entry): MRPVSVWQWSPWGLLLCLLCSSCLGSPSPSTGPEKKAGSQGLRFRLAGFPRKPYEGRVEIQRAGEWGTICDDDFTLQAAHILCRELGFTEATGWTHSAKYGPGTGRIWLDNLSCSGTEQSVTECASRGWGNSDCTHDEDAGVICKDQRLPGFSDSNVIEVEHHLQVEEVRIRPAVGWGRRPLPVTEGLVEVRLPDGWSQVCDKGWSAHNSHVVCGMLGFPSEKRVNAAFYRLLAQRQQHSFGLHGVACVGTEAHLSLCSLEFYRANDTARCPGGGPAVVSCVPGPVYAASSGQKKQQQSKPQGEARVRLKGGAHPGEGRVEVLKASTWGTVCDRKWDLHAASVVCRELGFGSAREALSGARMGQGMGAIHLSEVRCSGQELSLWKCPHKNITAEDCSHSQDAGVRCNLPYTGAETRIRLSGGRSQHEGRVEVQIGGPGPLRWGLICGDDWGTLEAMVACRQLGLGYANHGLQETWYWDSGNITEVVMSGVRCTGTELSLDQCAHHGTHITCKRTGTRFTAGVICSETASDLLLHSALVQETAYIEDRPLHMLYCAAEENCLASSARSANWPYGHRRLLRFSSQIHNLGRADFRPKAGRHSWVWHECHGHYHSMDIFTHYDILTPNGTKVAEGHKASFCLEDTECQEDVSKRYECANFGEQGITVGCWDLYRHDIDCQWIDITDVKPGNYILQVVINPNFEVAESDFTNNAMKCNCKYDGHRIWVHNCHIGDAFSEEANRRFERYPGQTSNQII
Outline: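 Recombinant human LOXL3 or LOXL4 preincubated 30 min at 37 °C with compound in 1.2 M urea/50 mM borate pH 8.2, then Amplex Red (120 µM)/HRP (1.5 U/mL) with 2 mM putrescine; fluorescence read every 2.5 min for 30 min.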

[5] = Protein binding in dog plasma; format: ADME, cell-free, Canis lupus familiaris; details: read-out: PPB (converted)
Lysyl oxidase homolog 2 [6] = target: T1, Lysyl oxidase homolog 2; assay: Time-dependent inhibition of recombinant human C-terminal His-tagged […] (1-774 residues) expressed in mouse myeloma cells assessed as apparent inhibition constant using putrescine as substrate by kitz-wilson plot analysis
Outline: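 Recombinant human LOXL2 preincubated with inhibitor for varying times at 37 °C, then 5 mM putrescine added with 120 µM Amplex Red and 1.5 U/mL HRP. Buffer was 1.2 M urea, 50 mM sodium borate, pH 8.2. Fluorescence read every 2.5 min for 30 min. Apparent Ki and kinact derived by Kitz–Wilson analysis.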

[7] = Oral bioavailability in mouse; format: ADME, organism-based; details: in vivo
Lysyl oxidase homolog 2 [8] = target: T1, Lysyl oxidase homolog 2; assay: Inhibition of recombinant human C-terminal His-tagged […] (1-774 residues) expressed in mouse myeloma cells assessed as inhibition of collagen oxidation measured every 1 min for 3 hrs by Amplex-Red oxidation assay; format: cell-based
Outline: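 Rat tail type I collagen (1.5 mg/mL in 50 mM borate pH 8.2) combined with rhLOXL2 with or without inhibitor (BAPN 100 µM control). Amplex Red (120 µM)/HRP (1.5 U/mL) mix added. Fluorescence read every 1 min for 3 h at 37 °C; slope from the linear 20-40 min phase used for IC50.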

[9] = Stability in human plasma assessed as half life

Compound | inhibition (Mus musculus [1]) | inhibition (Mus musculus [2]) | Activity (Mus musculus [3]) | IC50 (Lysyl oxidase homolog 2 [4]) [nM] | IC50 (Lysyl oxidase homolog 3) [nM] | fraction unbound [5] | Ki (Lysyl oxidase homolog 2 [6]) [nM] | bioavailability [7] [%] | IC50 (Lysyl oxidase homolog 2 [8]) [nM] | half-life [9] [h]
CCOC(=O)c1ccc2c(c1)c(-c1cccc(S(=O)(=O)N(C)C)c1)c(C)n2C/C(F)=C/CN.Cl | Active | Active | Non-Toxic |  |  |  |  |  |  | 
Cc1c(-c2cccc(S(=O)(=O)N(C)C)c2)c2cc(C(=O)O)ccc2n1C/C(F)=C/CN.Cl |  |  |  | 13 | 16 | 0.14 | 83 | < 1 | 13 | > 2
